Results reported in ChEMBL document CHEMBL2331480, “Novel naphthoquinone derivatives: synthesis and activity against human African trypanosomiasis” (Bioorg Med Chem Lett, 2013).

What was measured:
[1] = system: Trypanosoma brucei rhodesiense; assay: Antitrypanosomal activity against Trypanosoma brucei rhodesiense after 48 hrs by CellTiter-Glo assay; format: functional, organism-based
Outline: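 T. b. rhodesiense bloodstream forms isolated from infected blood (citrate-glucose anticoagulant, diluted in HMI-9, low-speed spin), grown at 37 °C, 5% CO2 in HMI-9 with 10% heat-inactivated FBS and 10% Serum Plus. Compounds in DMSO pin-transferred onto diluted culture; 48 h at 37 °C; CellTiter-Glo read […] as percent of control; IC50 calculated.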

L6 = assay: Cytotoxicity against rat L6 cells after 72 hrs by SRB assay; format: cell-based; conditions: L6, 72 h
Outline: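 L-6 rat skeletal myoblasts seeded at 2 × 10^3 cells/100 µL in DMEM with 10% heat-inactivated FBS onto threefold serially diluted compounds, with solvent blanks; 72 h at 37 °C, 5% CO2. Cells fixed with TCA (10% final, 4 °C, 1 h), stained 45 min with 0.4% SRB in 1% acetic acid, dye solubilized in 10 mM Tris base pH 10.5.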

SMILES | IC50 [1] [µM] | IC50 (L6) [µM]
Cc1ccc(NC2=C(Cl)C(=O)c3ccccc3C2=O)cc1 | 20 | > 450
O=C1C(Cl)=C(Nc2ccccc2)C(=O)c2ccccc21 | 0.17 | 417
Cc1ccccc1NC1=C(Cl)C(=O)c2ccccc2C1=O | 18 | > 450
Cc1cccc(NC2=C(Cl)C(=O)c3cccc([N+](=O)[O-])c3C2=O)c1 | 10 | 214
Cc1cccc(NC2=C(Cl)C(=O)c3c(cccc3[N+](=O)[O-])C2=O)c1 | 11 | 223
O=C1C(Nc2ccccc2C(F)(F)F)=C(Nc2ccccc2C(F)(F)F)C(=O)c2ccccc21 | 0.45 | 292
O=C1C(Cl)=C(Nc2ccccc2C(F)(F)F)C(=O)c2ccccc21 | 0.15 | 307
O=C1C(Nc2ccccc2C(F)(F)F)=C(Nc2ccccc2C(F)(F)F)C(=O)c2c1cccc2[N+](=O)[O-] | 0.09 | 88
O=C1C(Cl)=C(Nc2ccccc2C(F)(F)F)C(=O)c2c1cccc2[N+](=O)[O-] | 0.07 | 75
O=C1C(Nc2ccccc2C(F)(F)F)=C(Cl)C(=O)c2c1cccc2[N+](=O)[O-] | 0.05 | 95
O=C1C(Nc2ccc(C(F)(F)F)cc2)=C(Nc2ccc(C(F)(F)F)cc2)C(=O)c2ccccc21 | 2 | 276
O=C1C(Cl)=C(Nc2ccc(C(F)(F)F)cc2)C(=O)c2ccccc21 | 0.8 | 292
O=C1C(Nc2ccc(C(F)(F)F)cc2)=C(Nc2ccc(C(F)(F)F)cc2)C(=O)c2c1cccc2[N+](=O)[O-] | 4 | 97
O=C1C(Cl)=C(Nc2ccc(C(F)(F)F)cc2)C(=O)c2c1cccc2[N+](=O)[O-] | 2 | 121
O=C1C(Nc2ccc(C(F)(F)F)cc2)=C(Cl)C(=O)c2c1cccc2[N+](=O)[O-] | 0.8 | 115
O=C1C(Nc2ccccc2)=C(Nc2ccccc2)C(=O)c2ccccc21 | 0.67 | 378
Cc1ccccc1NC1=C(Nc2ccccc2C)C(=O)c2ccccc2C1=O | 20 | > 450
Cc1ccc(NC2=C(Nc3ccc(C)cc3)C(=O)c3ccccc3C2=O)cc1 | 24 | > 450
Cc1cccc(NC2=C(Nc3cccc(C)c3)C(=O)c3ccccc3C2=O)c1 | 21 | > 450
Cc1cccc(NC2=C(Cl)C(=O)c3ccccc3C2=O)c1 | 18 | > 450
Cc1ccccc1NC1=C(Nc2ccccc2C)C(=O)c2c(cccc2[N+](=O)[O-])C1=O | 7 | 186
Cc1ccccc1NC1=C(Cl)C(=O)c2cccc([N+](=O)[O-])c2C1=O | 4 | 195
Cc1ccccc1NC1=C(Cl)C(=O)c2c(cccc2[N+](=O)[O-])C1=O | 3 | 210
Cc1ccc(NC2=C(Nc3ccc(C)cc3)C(=O)c3c(cccc3[N+](=O)[O-])C2=O)cc1 | 12 | 172
Cc1ccc(NC2=C(Cl)C(=O)c3cccc([N+](=O)[O-])c3C2=O)cc1 | 8 | 186
Cc1ccc(NC2=C(Cl)C(=O)c3c(cccc3[N+](=O)[O-])C2=O)cc1 | 6 | 169
Cc1cccc(NC2=C(Nc3cccc(C)c3)C(=O)c3c(cccc3[N+](=O)[O-])C2=O)c1 | 15 | 195
